# Measured values pooled from the literature.
# Compare with care: the assays were run in different laboratories.
# Target: Ribosomal protein S6 kinase beta-1 (RPS6KB1, Homo sapiens, UniProt P23443)
Compound,test,setting,endpoint,result
COc1cc(/C=C/C(=O)CC(=O)/C=C/c2ccc(O)c(OC)c2)ccc1O,"enzyme activity, inhibitor",1 µM,activity vs control,46%
C[C@@H]1CN(c2cc(-c3nn(C)c4ccc(OC5(C)CC5)cc34)ncn2)C[C@H](C)O1,"cell-free assay, competition with immobilised ligand",1 µM,remaining binding,100%
Oc1cccc(-c2nc(N3CCOCC3)c3oc4ncccc4c3n2)c1,cell-free assay,0.5 µM,remaining signal,106%
Cc1ccc(-n2nc(C(C)(C)C)cc2NC(=O)Nc2ccc(OCCN3CCOCC3)c3ccccc23)cc1,"enzyme activity, inhibitor",10 µM,inhibition,39%
CNc1cccc2cc(C(=O)Nc3ccc(C(=O)O)cc3)c(=O)[nH]c12,"enzyme activity, inhibitor",10 µM,inhibition,9%
N#CCCc1ccc2c(c1)-c1[nH]c3ccc([N+](=O)[O-])cc3c1CC(=O)N2,cell-free assay,0.5 µM,remaining signal,98%
CCN(CC)CCNC(=O)c1c(C)[nH]c(/C=C2\C(=O)Nc3ccc(F)cc32)c1C,"enzyme activity, inhibitor",0.3 µM,inhibition,30%
O=C1NC(=O)c2cc(Nc3ccc(F)cc3)c(Nc3ccc(F)cc3)cc21,cell-free assay,0.5 µM,remaining signal,95.5%
C[C@H](c1cccc(C#N)c1)n1cc(Cl)cc(C(N)=O)c1=N,"cell-free assay, competition with immobilised ligand",1 µM,remaining binding,100%
Nc1ncnc2occ(-c3ccc(NC(=O)Nc4cc(C(F)(F)F)ccc4F)cc3)c12,"cell-free assay, inhibitor",20 µM,remaining signal,0.1%
CN(C)C1CCN(CC#Cc2nn(C3CCCC3)c3nc(NCc4ccccc4)ncc23)C1 (stereo not shown),"enzyme activity, inhibitor, FRET",10 µM,inhibition,10%
c1ccc(N2CCN(Cc3nc4ccccc4[nH]3)CC2)nc1,"binding, competition with immobilised ligand",1 µM,remaining binding,97%
CN(c1ncccc1CNc1nc(Nc2ccc3c(c2)CC(=O)N3)ncc1C(F)(F)F)S(C)(=O)=O,"enzyme activity, inhibitor",1 µM,inhibition,26.4%
O=C(NCCCC1CCCCC1)c1ccc(CNC(=O)c2cnn(-c3ccccc3)c2C(F)(F)F)cc1,"cell-free assay, competition with immobilised ligand",0.1 µM,remaining binding,96%
COc1cc2ncnc(Nc3ccc(Oc4ccccc4)c(C)c3C)c2cc1OC,"enzyme activity, inhibitor",1 µM,inhibition,-3%
CSc1cccnc1N1CCN(Cc2nc3ccccc3[nH]2)CC1,"cell-free assay, competition with immobilised ligand",1 µM,remaining binding,87%
Cn1cncc1C1=CN(c2ncnc3[nH]cnc23)CCS1,"enzyme activity, inhibitor, radiometric",2 µM,inhibition,87.3%
CN([C@@H]1CCc2c(CC(=O)O)c3ccccc3n2C1)S(=O)(=O)c1ccc(F)cc1,"cell-free assay, competition with immobilised ligand",1 µM,remaining binding,100%
C=CC(=O)Nc1cc(Nc2nccc(Nc3cc(Cl)c(F)cc3C(C)(C)O)n2)c(OC)cc1N1CC[C@@H](N(C)C)C1,"enzyme activity, inhibitor",1 µM,inhibition,-3%
